{"source": "ChEMBL document CHEMBL1121502", "about": "“Antiallergy activity of 10-oxo-10-H-pyridazino[6,1-b]quinazoline-2-carboxylic acids” (1980)", "type_in_all_cases": "functional", "key": {"Rattus norvegicus [1]": {"system": "Rattus norvegicus", "experiment": "Antiallergic activity is evaluated for its ability to inhibit reaginic passive cutaneous anaphylaxis (PCA) in rats dosed at 0.5 mg/kg intravenously", "settings": "route intravenous", "how_it_was_run": "(§1)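 Antiserum dilutions were injected intradermally at several back sites. 48 h later, rats were challenged i.v. with 1 mg ovalbumin in 1 mL saline containing 0.25% Evans blue. Diameter was plotted against relative antiserum concentration, and the least-squares line was extrapolated to zero antiserum. Groups of five animals were used.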"}, "Rattus norvegicus [2]": {"system": "Rattus norvegicus", "experiment": "Antiallergic activity is evaluated for its ability to inhibit reaginic passive cutaneous anaphylaxis (PCA) in rats dosed intravenously", "settings": "iv", "how_it_was_run": "as §1"}, "Rattus norvegicus [3]": {"system": "Rattus norvegicus", "experiment": "Antiallergy activity is evaluated for its ability to inhibit passive cutaneous anaphylaxis (PCA) in rats, dosed perorally", "settings": "po", "how_it_was_run": "as §1"}, "Rattus norvegicus [4]": {"system": "Rattus norvegicus", "experiment": "Antiallergic activity is evaluated for its ability to inhibit reaginic passive cutaneous anaphylaxis (PCA) in rats dosed at 5 mg/kg intravenously", "settings": "ip, in the assay text read “intraperitoneally” for “intravenously”", "how_it_was_run": "as §1"}, "Rattus norvegicus [5]": {"system": "Rattus norvegicus", "experiment": "Antiallergic activity is evaluated for its ability to inhibit reaginic passive cutaneous anaphylaxis (PCA) in rats dosed perorally", "settings": "po", "how_it_was_run": "as §1"}, "Rattus norvegicus [6]": {"system": "Rattus norvegicus", "experiment": "Antiallergic activity is evaluated for its ability to inhibit reaginic passive cutaneous anaphylaxis (PCA) in rats dosed intravenously; Value ranges from 1-2", "settings": "iv", "how_it_was_run": "as §1"}}, "data": [{"compound": "Cc1ccc2c(=O)n3nc(C(=O)O)ccc3nc2c1", "values": [{"measurement": "inhibition in vivo at 0.5 mg/kg", "setting": "Rattus norvegicus [1]", "result": 32, "unit": "%"}]}, {"compound": "Cc1ccc2nc3ccc(C(=O)O)nn3c(=O)c2c1", "values": [{"measurement": "inhibition in vivo at 0.5 mg/kg", "setting": "Rattus norvegicus [1]", "result": 0, "unit": "%"}]}, {"compound": "O=C(O)c1ccc2nc3ccccc3c(=O)n2n1", "values": [{"measurement": "inhibition in vivo at 0.5 mg/kg", "setting": "Rattus norvegicus [1]", "result": 76, "unit": "%"}]}, {"compound": "Cc1ccc2nc3ccc(C(=O)O)cn3c(=O)c2c1", "values": [{"measurement": "ED50", "setting": "Rattus norvegicus [2]", "result": 0.05, "unit": "mg/kg"}, {"measurement": "ED50", "setting": "Rattus norvegicus [3]", "result": 0.7, "unit": "mg/kg"}]}, {"compound": "O=C(O)c1ccc2nc3ccc(Cl)nn3c(=O)c2c1", "values": [{"measurement": "inhibition in vivo at 5 mg/kg", "setting": "Rattus norvegicus [4]", "result": 0, "unit": "%"}]}, {"compound": "O=C(O)c1ccc2c(=O)n3nc(Cl)ccc3nc2c1", "values": [{"measurement": "inhibition in vivo at 5 mg/kg", "setting": "Rattus norvegicus [4]", "result": 0, "unit": "%"}]}, {"compound": "COC(=O)c1ccc2c(=O)n3nc(Cl)ccc3nc2c1", "values": [{"measurement": "inhibition in vivo at 5 mg/kg", "setting": "Rattus norvegicus [4]", "result": 0, "unit": "%"}]}, {"compound": "O=C1c2ccccc2S(=O)(=O)c2cc(-c3nn[nH]n3)ccc21", "note": "[DOXANTRAZOLE]", "values": [{"measurement": "ED50", "setting": "Rattus norvegicus [5]", "result": 5, "unit": "mg/kg"}, {"measurement": "ED50", "setting": "Rattus norvegicus [2]", "result": 1, "unit": "mg/kg"}]}, {"compound": "O=C(O)c1ccc2nc3cc4ccccc4cc3c(=O)n2n1", "values": [{"measurement": "inhibition in vivo at 0.5 mg/kg", "setting": "Rattus norvegicus [1]", "result": 36, "unit": "%"}]}, {"compound": "O=C([O-])c1cc(=O)c2c(OCC(O)COc3cccc4oc(C(=O)[O-])cc(=O)c34)cccc2o1.[Na+].[Na+]", "note": "[CROMOLYN SODIUM]", "values": [{"measurement": "ED50", "setting": "Rattus norvegicus [6]", "result": 1, "unit": "mg/kg"}]}, {"compound": "COc1ccc2nc3ccc(C(=O)O)nn3c(=O)c2c1", "values": [{"measurement": "inhibition in vivo at 0.5 mg/kg", "setting": "Rattus norvegicus [1]", "result": 8, "unit": "%"}]}, {"compound": "COC(=O)c1ccc2nc3ccc(Cl)nn3c(=O)c2c1", "values": [{"measurement": "inhibition in vivo at 5 mg/kg", "setting": "Rattus norvegicus [4]", "result": 6, "unit": "%"}]}, {"compound": "O=C(O)c1ccc2nc3ccc(Cl)cc3c(=O)n2n1", "values": [{"measurement": "inhibition in vivo at 0.5 mg/kg", "setting": "Rattus norvegicus [1]", "result": 91, "unit": "%"}]}]}
